This is an account of results in ChEMBL document CHEMBL3525991, “Metabolic transformation of antitumor acridinone C-1305 but not C-1311 via selective cellular expression of UGT1A10 increases cytotoxic response: implications for clinical use” (Drug Metab Dispos, 2013).

Calls of active or inactive are those of the source. The rule behind the calls is not given here.

The target in data set [1] is T1, UDP-glucuronosyltransferase 2B4 (Homo sapiens, UniProt P06133).
T1 sequence (P06133 whole entry): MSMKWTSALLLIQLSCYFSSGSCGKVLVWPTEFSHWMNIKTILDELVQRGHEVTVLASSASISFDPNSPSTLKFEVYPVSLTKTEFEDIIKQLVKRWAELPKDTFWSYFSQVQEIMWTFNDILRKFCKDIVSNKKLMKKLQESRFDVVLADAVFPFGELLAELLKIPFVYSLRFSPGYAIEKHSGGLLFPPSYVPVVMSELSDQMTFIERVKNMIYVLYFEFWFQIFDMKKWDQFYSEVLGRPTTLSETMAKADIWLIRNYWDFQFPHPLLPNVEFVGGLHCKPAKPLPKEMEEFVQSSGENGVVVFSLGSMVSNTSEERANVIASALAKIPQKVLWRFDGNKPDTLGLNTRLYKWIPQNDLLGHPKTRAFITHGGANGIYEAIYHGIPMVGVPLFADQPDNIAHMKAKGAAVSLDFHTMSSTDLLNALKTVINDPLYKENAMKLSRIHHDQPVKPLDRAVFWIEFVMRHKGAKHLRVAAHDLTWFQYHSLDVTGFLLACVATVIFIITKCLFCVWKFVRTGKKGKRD
The data set is described as follows: Drug metabolism in human KB3 cells overexpressing human UGT2B4 assessed as enzyme-mediated metabolites formation at 30 uM for 24 to 72 hrs by HPLC analysis. Format: ADME, cell-based. Particulars: kb3, 30 µM. In outline: (§1)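 Untransfected KB-3, or cells electroporated 24 h earlier with UGT1A10 or UGT2B4 plasmid, grown to 80% confluence and treated with 30 μM drug for 24, 48 or 72 h. Cells plus medium collected, washed, sonicated in ice-cold 60% methanol. Reverse-phase HPLC at 1 ml/min in 50 mM ammonium formate pH 3.2, with a 15–80% methanol gradient over 25 min, then to 100%. Positive-ion ESI-MS.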

Data set [2] can be described thus: Cytotoxicity against human KB3 cells expressing human UGT2B4 assessed as decrease in cell viability after 72 hrs by MTT assay. Format: functional, cell-based. Particulars: KB3, 72 h. In outline: (§2)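 KB-3 cells electroporated with 5 μg plasmid (UGT1A10-pcDNA3.1, UGT2B4-pIRES or empty pcDNA3.1), cotransfected with GFP (140 V, 250 μF). Used 24 h later at 2000/well. Next day, drug up to 10 μM in 0.1% DMSO for 72 h. MTT read at 540 nm after 4 h. Triplicates, relative to vehicle. IC50 is 50% of control absorbance.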

A short description of data set [3]: Cytotoxicity against human KB3 cells expressing pcDNA3.1 assessed as decrease in cell viability after 72 hrs by MTT assay. It counts as functional, cell-based. Particulars: KB3, 72 h. In outline: as §2
Data set [4] is described as follows: Cell cycle arrest in human KB3 cells overexpressing human UGT1A10 assessed as distribution at subG1 DNA content at 8 uM after 24 hrs by propidium iodide staining-based FACS flow cytometric analysis (reference value: 3.4%). Particulars: in the assay text read “72 hrs” for “24 hrs”. Format: functional. The method in brief: (§3)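 KB-3 cells were electroporated with a UGT1A10 expression plasmid (140 V, 250 μF), co-transfected with GFP, and used 24 h later. At 80% confluence they received 8 μM or 3 μM compound, or 0.1% DMSO, for 24–72 h. Cells were fixed in ice-cold 70% ethanol, stained with PI/RNase for 30 min in the dark, and analysed by flow cytometry for DNA content; at least two experiments.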

The nature of data set [5]: Cell cycle arrest in human KB3 cells assessed as distribution at G2 phase at 8 uM after 48 to 72 hrs by propidium iodide staining-based FACS flow cytometric analysis. It counts as functional.
Data set [6] in a line: Cytotoxicity against human KB3 cells assessed as decrease in cell viability after 72 hrs by MTT assay. Format: functional, cell-based. The note with it: KB3, 72 h. The method in brief: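 KB-3 (HeLa variant) cells, untransfected, in DMEM with 10% FBS at 37 °C, 5% CO2, seeded 2000/well. Next day, drug added at concentrations up to 10 μM, final 0.1% DMSO; vehicle controls. MTT read at 540 nm after 4 h, following DMSO solubilisation. Triplicate points, relative to vehicle. IC50 is the concentration giving 50% of control absorbance. Repeated independently.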

For data set [7], the target named is T2, UDP-glucuronosyltransferase 1A10 (Homo sapiens, UniProt Q9HAW8).
T2 sequence (Q9HAW8 whole entry): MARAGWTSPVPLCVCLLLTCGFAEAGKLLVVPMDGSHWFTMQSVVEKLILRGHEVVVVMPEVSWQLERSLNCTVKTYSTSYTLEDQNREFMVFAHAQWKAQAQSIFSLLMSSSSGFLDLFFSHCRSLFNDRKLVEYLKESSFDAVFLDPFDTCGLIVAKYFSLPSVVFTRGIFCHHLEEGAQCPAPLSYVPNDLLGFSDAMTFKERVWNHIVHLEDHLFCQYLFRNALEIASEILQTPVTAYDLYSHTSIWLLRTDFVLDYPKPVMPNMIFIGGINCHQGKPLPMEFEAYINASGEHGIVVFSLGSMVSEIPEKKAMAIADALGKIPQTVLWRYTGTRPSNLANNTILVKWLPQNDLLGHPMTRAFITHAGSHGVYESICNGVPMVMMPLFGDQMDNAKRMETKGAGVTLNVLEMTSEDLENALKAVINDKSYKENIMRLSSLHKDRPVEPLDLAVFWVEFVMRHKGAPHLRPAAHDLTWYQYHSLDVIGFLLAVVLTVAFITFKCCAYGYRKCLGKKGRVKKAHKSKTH
Put plainly: Drug metabolism in human KB3 cells overexpressing human UGT1A10 assessed as enzyme-mediated metabolites formation at 30 uM for 24 to 72 hrs by HPLC analysis. Particulars: kb3, 30 µM. It counts as ADME, cell-based. The method in brief:
as §1

A short description of data set [8]: Cell cycle arrest in human KB3 cells assessed as distribution at subG1 DNA content at 8 uM after 72 hrs by propidium iodide staining-based FACS flow cytometric analysis (reference value: 3.4%). It counts as functional.
The nature of data set [9]: Cell cycle arrest in human KB3 cells assessed as distribution at G2/M phase at 8 uM after 24 hrs by propidium iodide staining-based FACS flow cytometric analysis. It counts as functional.
Data set [10] in a line: Cytotoxicity against human KB3 cells expressing human UGT1A10 assessed as decrease in cell viability after 72 hrs by MTT assay. Format: functional, cell-based. The note with it: KB3, 72 h. In outline:
as §2

Data set [11] in a line: Cell cycle arrest in human KB3 cells assessed as reduction of cells at G1 phase at 8 uM after 24 hrs by propidium iodide staining-based FACS flow cytometric analysis. It counts as functional.
Data set [12] deals with T2, UDP-glucuronosyltransferase 1A10. Put plainly: Drug metabolism in human KB3 cells overexpressing human UGT1A10 assessed as enzyme-mediated metabolites formation at 30 uM for 24 to 72 hrs by HPLC analysis and electrospray ionization-mass spectrometry. It counts as ADME, cell-based. The note with it: kb3, 30 µM. In outline: as §1
Data set [13] in a line: Drug metabolism in human KB3 cells assessed as retention time at 30 uM for 24 to 72 hrs by HPLC analysis. The note with it: kb3, 30 µM. Format: ADME, cell-based. The method in brief:
as §1

Data set [14] can be described thus: Cell cycle arrest in human KB3 cells overexpressing human UGT1A10 assessed as accumulation of cells with 4N DNA content at 8 uM after 24 to 72 hrs by propidium iodide staining-based FACS flow cytometric analysis. It counts as functional. In outline: as §3
The nature of data set [15]: Cell cycle arrest in human KB3 cells assessed as distribution at M phase at 8 uM after 48 to 72 hrs by propidium iodide staining-based FACS flow cytometric analysis. It counts as functional.
The nature of data set [16]: Cell cycle arrest in human KB3 cells assessed as distribution at S phase at 8 uM after 24 hrs by propidium iodide staining-based FACS flow cytometric analysis. It counts as functional.
The nature of data set [17]: Cell cycle arrest in human KB3 cells assessed as distribution at M phase at 3 uM after 24 hrs by propidium iodide staining-based FACS flow cytometric analysis. Format: functional.
A short description of data set [18]: Cell cycle arrest in human KB3 cells overexpressing human UGT1A10 assessed as distribution at subG1 DNA content at 3 uM after 24 hrs by propidium iodide staining-based FACS flow cytometric analysis (reference value: 3.4%). The note with it: in the assay text read “72 hrs” for “24 hrs”. It counts as functional. The method in brief: as §3
Data set [19] can be described thus: Cell cycle arrest in human KB3 cells assessed as distribution at G2 phase at 3 uM after 24 hrs by propidium iodide staining-based FACS flow cytometric analysis. It counts as functional.
A short description of data set [20]: Cell cycle arrest in human KB3 cells overexpressing human UGT1A10 assessed as accumulation of cells with 4N DNA content at 3 uM after 24 to 72 hrs by propidium iodide staining-based FACS flow cytometric analysis. Format: functional. In outline: as §3
The nature of data set [21]: Cell cycle arrest in human KB3 cells assessed as distribution at S phase at 3 uM after 24 hrs by propidium iodide staining-based FACS flow cytometric analysis. It counts as functional.
Data set [22] in a line: Cell cycle arrest in human KB3 cells assessed as distribution at subG1 DNA content at 3 uM after 72 hrs by propidium iodide staining-based FACS flow cytometric analysis (reference value: 3.4%).

Take `CN(C)CCCNc1ccc2nnn3c4ccc(O)cc4c(=O)c1c23.Cl`: the Drug metabolism result in [1] was “metabolite_not_detected”; in data set [7] it was “metabolite_detected”; in data set [12], “metabolite_detected”. Further, the IC50 in data set [2] stood at 261 nM; in data set [3], 260 nM; in data set [6], 263 nM; in data set [10], 180 nM. In addition, the Activity in data set [4] came to 37.2%; in data set [8], 18.7%. Also, the result in data set [5], in data set [9], in data set [11], in data set [14], in data set [15] and in [16] was Active. For the same compound, the Retention_time in data set [13] stood at 18 min.
With `CCN(CC)CCNc1ccc2ncn3c4ccc(O)cc4c(=O)c1c23.Cl`, the Drug metabolism result is “metabolite_not_detected” in data set [1], “metabolite_detected” in [7] and “metabolite_detected” in [12]. The concentration for half-maximal inhibition (IC50) in [2] was determined as 113 nM; in data set [3] it was 102 nM; in data set [6], 106 nM; in data set [10], 131 nM. Besides, the outcome in data set [17], in data set [19], in data set [20] and in data set [21] was Active. In addition, the Activity in data set [18] is 22.4%; in [22], 16.9%. Further, the Retention_time in data set [13] was found to be 15 min.
